Experimental findings from ChEMBL document CHEMBL3232810, “Synthesis, biological evaluation and 3D-QSAR studies of new chalcone derivatives as inhibitors of human P-glycoprotein” (Bioorg Med Chem, 2014) are described below.

In general, IC50 refers to the midpoint of a concentration-inhibition curve. A high value points to a need for much substance.

The test addresses ATP-dependent translocase ABCB1 (Homo sapiens, UniProt P08183). Nature of the test: Inhibition of P-gp-mediated daunorubicin efflux in human CCRF-CEM/VCR1000 cells measured within 1 hr by FACS flow cytometry. An outline of the steps:
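CCRF vcr1000 cells kept in RPMI 1640 with 10% FCS and 1000 ng/mL vincristine; vincristine washed out 1 week before use. Cells at 1×10⁶/mL were preloaded with daunorubicin (3 µmol/L final), 30 min, 37 °C. After pelleting they were resuspended in warm medium with inhibitor, eight concentrations (1:3 serial), top 20–200 µM. Aliquots at 0, 60, 120, 180 and 240 s went into ice-cold stop solution (5 µmol/L GPV31 final). Initial efflux rates came from linear regression, and IC50 from a Hill-equation fit of rate versus concentration.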
(In general: In flow cytometry, cells or beads pass a laser one at a time.)

Sequence of ATP-dependent translocase ABCB1 (P08183 whole entry): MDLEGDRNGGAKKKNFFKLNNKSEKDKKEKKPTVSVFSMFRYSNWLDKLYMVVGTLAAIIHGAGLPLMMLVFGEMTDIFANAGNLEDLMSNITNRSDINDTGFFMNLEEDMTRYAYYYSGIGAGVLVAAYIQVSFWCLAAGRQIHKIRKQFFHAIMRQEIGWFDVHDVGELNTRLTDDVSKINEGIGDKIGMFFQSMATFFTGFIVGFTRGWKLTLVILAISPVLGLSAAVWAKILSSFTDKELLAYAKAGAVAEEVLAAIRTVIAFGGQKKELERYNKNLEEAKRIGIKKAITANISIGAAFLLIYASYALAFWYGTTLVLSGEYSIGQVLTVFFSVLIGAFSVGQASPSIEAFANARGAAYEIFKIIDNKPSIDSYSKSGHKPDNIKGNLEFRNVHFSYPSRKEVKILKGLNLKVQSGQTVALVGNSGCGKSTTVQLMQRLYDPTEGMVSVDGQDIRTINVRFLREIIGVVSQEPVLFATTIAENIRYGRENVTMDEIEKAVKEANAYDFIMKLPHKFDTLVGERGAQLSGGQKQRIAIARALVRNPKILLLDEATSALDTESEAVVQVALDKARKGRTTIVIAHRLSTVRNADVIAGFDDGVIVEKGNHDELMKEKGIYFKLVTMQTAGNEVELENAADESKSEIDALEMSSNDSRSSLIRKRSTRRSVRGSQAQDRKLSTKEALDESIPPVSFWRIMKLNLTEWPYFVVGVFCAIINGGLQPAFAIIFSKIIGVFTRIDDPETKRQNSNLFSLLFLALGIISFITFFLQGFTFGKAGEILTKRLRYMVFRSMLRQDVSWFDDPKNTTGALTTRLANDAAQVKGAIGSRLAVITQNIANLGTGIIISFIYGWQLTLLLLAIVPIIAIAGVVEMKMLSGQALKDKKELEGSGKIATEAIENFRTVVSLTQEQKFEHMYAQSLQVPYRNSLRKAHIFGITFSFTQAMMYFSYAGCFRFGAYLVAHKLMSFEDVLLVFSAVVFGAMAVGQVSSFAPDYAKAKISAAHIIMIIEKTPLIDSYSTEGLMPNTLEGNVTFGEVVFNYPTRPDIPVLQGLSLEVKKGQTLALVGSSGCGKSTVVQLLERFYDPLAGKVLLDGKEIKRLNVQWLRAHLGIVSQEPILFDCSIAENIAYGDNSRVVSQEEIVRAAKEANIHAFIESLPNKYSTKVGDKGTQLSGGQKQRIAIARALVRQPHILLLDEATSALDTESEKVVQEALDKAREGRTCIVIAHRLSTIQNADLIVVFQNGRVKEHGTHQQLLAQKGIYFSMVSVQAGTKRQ

`COc1cc2c(cc1OC)C(=O)/C(=C/c1ccc(N(C)C)cc1)C2` yielded an IC50 of 130 nM.

Molecule `COc1ccc2c(c1)CC/C(=C\C=C\c1cc(OC)c(OC)c(OC)c1)C2=O` showed an IC50 of 1740 nM.

Regarding `COc1ccccc1C(=O)/C=C/c1c(C)cc(C)cc1C`, the IC50 amounted to 8510 nM.

On to `COc1ccc(C(=O)/C=C/c2ccc(OC)c3ccccc23)cc1OC`, for which the IC50 was 2750 nM. Compared with the last molecule, the IC50 is about 3.1-fold lower.

`COc1ccccc1/C=C/C=C/C(=O)c1cc(OC)c(OC)c(OC)c1` showed an IC50 of 1380 nM.

`COc1ccccc1/C=C/C=C/C(=O)c1cc(OC)c(O)c(OC)c1` returned an IC50 of 12000 nM.

In turn, `COc1cc(C(=O)/C=C/c2ccccc2SC)cc(OC)c1OC` showed a concentration for half-maximal inhibition (IC50) of 650 nM.

On to `COc1cc(C(=O)/C=C/C=C/c2ccccc2SC)cc(OC)c1OC`, for which half-maximal inhibition (IC50) was put at 870 nM.

Regarding `COc1cc2c(cc1OC)C(=O)/C(=C/C=C/c1ccc(N(C)C)cc1)C2`, half-maximal inhibition (IC50) required 40 nM.

`COc1ccc2c(c1)CC/C(=C\c1ccc3ccccc3c1)C2=O`: it took 3550 nM to reach half-maximal inhibition (IC50).

The molecule `COc1cc2c(cc1OC)C(=O)/C(=C/C=C/c1cc(OC)c(OC)c(OC)c1)CC2` came in with an IC50 of 140 nM.

On to `COc1ccc2c(c1)C(=O)/C(=C/C=C/c1cc(OC)c(OC)c(OC)c1)C2`, for which half-maximal inhibition (IC50) was put at 1150 nM.

Molecule `COc1cc(/C=C/C=C2\Cc3ccc(OC)c(OC)c3C2=O)cc(OC)c1OC` yielded an IC50 of 2630 nM.

Molecule `COc1cc(/C=C/C=C2\Cc3ccc(OC)c(OC)c3C2=O)ccc1O` registered an IC50 of 2330 nM.

Regarding `COc1ccc2c(c1)C/C(=C\C=C\c1ccccc1OC)C2=O`, the concentration for half-maximal inhibition (IC50) was determined as 3890 nM.

With `COc1cc(C(=O)/C=C/c2ccc(C(=O)O)cc2)cc(OC)c1OC`, it took 141000 nM to reach half-maximal inhibition (IC50).

`COc1ccc(C(=O)/C=C/c2cccc(/C=C/C(=O)c3ccc(OC)c(OC)c3)c2)cc1OC`: the IC50 was 140 nM. This IC50 is about 1000-fold lower than that of the molecule before.

The molecule `COc1cc(C(=O)/C=C/c2cccc(/C=C/C(=O)c3cc(OC)c(OC)c(OC)c3)c2)cc(OC)c1OC` registered an IC50 of 120 nM.

The molecule `COc1cc(/C=C/C(=O)c2cccc(C(=O)/C=C/c3cc(OC)c(OC)c(OC)c3)c2)cc(OC)c1OC` displayed a half-inhibitory concentration (IC50) of 140 nM.

`COc1cc(/C=C/C=C/C(=O)c2cccc(C(=O)/C=C/C=C/c3cc(OC)c(OC)c(OC)c3)c2)cc(OC)c1OC` returned an IC50 of 60 nM. Compared with the last molecule, the IC50 is about 2.3-fold lower.

As for `COC(=O)C1=C(O)/C(=C/C=C/c2ccccc2OC)CCC1`, half-maximal inhibition (IC50) was put at 20400 nM. Against the preceding molecule, the IC50 is about 340-fold higher.
